Calls of active or inactive are those of the source. The calls are words filed in the database; no cut-off is given here.
Legend:
[1] = tested on: U-937; test: Induction of apoptosis in human U937 cells assessed as necrotic cells at 3 uM after 18 hrs by annexinV-propidium iodide staining-based flow cytometric analysis (reference value: 0.7%); type: functional
[2] = biological target: Glycogen synthase kinase-3 beta (Homo sapiens) (UniProt P49841); test: Inhibition of GSK3-beta at 10 uM
[3] = tested on: U-937; test: inhibition of PI3K-mediated 4-EBP1 phosphorylation in human U937 cells 1 to 10 uM after 1 hr by Western blot analysis; type: cell-based
In short: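 Cells in RPMI 1640 with 10% heat-inactivated FBS, 37 °C, 5% CO2; treated in growing medium (DU145 24 h; U937 1 h at 5 × 10⁵/mL). Lysed by sonication in SDS sample buffer with protease inhibitors plus 1 mM orthovanadate and pyrophosphate, boiled 5 min. Blots blocked in 5% milk, primary antibodies 1:1000 overnight at 4 °C, HRP secondary 1:2000, chemiluminescence; α-tubulin loading control.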

[4] = Induction of apoptosis in human M12 cells assessed as early apoptotic cells at 20 uM after 24 hrs by annexinV-propidium iodide staining-based flow cytometric analysis (reference value: 13.6%); type: functional
[5] = tested on: DU-145; test: Inhibition of PI3K-mediated Akt phosphorylation in human DU145 cells at 10 to 20 uM after 24 hrs by Western blot analysis; type: cell-based
In short: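 DU145 cells were grown in RPMI 1640 with 10% FBS and treated for 24 h at the indicated concentrations. Lysates were immunoblotted with phospho-Akt (Ser473) primary antibody (1:1000) and HRP secondary (1:2000), then detected by chemiluminescence. α-Tubulin reprobing checked loading.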

[6] = biological target: Tyrosine-protein kinase BTK (Homo sapiens) (UniProt Q06187); test: Inhibition of BTK at 10 uM
[7] = biological target: MAP kinase-activated protein kinase 2 (Homo sapiens) (UniProt P49137); test: Inhibition of MAPKAPK2 at 10 uM
[8] = biological target: Fibroblast growth factor receptor 1 (Homo sapiens) (UniProt P11362); test: Inhibition of FGFR1 at 10 uM
[9] = biological target: Dual specificity mitogen-activated protein kinase kinase 2 (Homo sapiens) (UniProt P36507); test: Inhibition of MEK2 at 10 uM
[10] = tested on: U-937; test: Cell cycle arrest in human U937 cells assessed as sub-diploid apoptotic fraction at 10 uM after 24 hrs by propidium iodide staining-based flow cytometric analysis; type: functional
In short: (§1)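 Cells cultured in RPMI 1640 with 10% FBS and treated 24 h at the indicated concentrations. Stained with propidium iodide for 4 h at 4 °C in the dark. Flow cytometry gave the percentage of cells in G₀/G₁, S, G₂/M and sub-G₁ phases.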

[11] = tested on: DU-145; test: Induction of apoptosis in human DU145 cells assessed as late apoptotic cells at 20 uM after 24 hrs by annexinV-propidium iodide staining-based flow cytometric analysis (reference value: 5.1%); type: functional
[12] = tested on: U-937; test: Cell cycle arrest in human U937 cells assessed as decrease in G2/M-phase population at 10 uM after 24 hrs by propidium iodide staining-based flow cytometric analysis; type: functional; in short: as §1
[13] = biological target: Hepatocyte growth factor receptor (Homo sapiens) (UniProt P08581); test: Inhibition of MET at 10 uM
[14] = tested on: U-937; test: Induction of apoptosis in human U937 cells assessed as early apoptotic cells at 3 uM after 18 hrs by annexinV-propidium iodide staining-based flow cytometric analysis (reference value: 4.3%); type: functional
[15] = tested on: U-937; test: Induction of apoptosis in human U937 cells assessed as early apoptotic cells at 10 uM after 3 hrs by annexinV-propidium iodide staining-based flow cytometric analysis (reference value: 2.8%); type: functional
[16] = biological target: 3-phosphoinositide-dependent protein kinase 1 (Homo sapiens) (UniProt O15530); test: Inhibition of PDK1 at 10 uM
[17] = tested on: U-937; test: Induction of apoptosis in human U937 cells assessed as viable cells at 10 uM after 18 hrs by annexinV-propidium iodide staining-based flow cytometric analysis (reference value: 87.2%); type: functional; details: U-937, 18 h, read-out: Activity
[18] = tested on: DU-145; test: Induction of apoptosis in human DU145 cells assessed as necrotic cells at 20 uM after 24 hrs by annexinV-propidium iodide staining-based flow cytometric analysis (reference value: 2.1%); type: functional
[19] = tested on: U-937; test: Induction of apoptosis in human U937 cells assessed as late apoptotic cells at 10 uM after 6 hrs by annexinV-propidium iodide staining-based flow cytometric analysis (reference value: 13.8%); type: functional
[20] = biological target: Serine/threonine-protein kinase pim-2 (Homo sapiens) (UniProt Q9P1W9); test: Inhibition of PIM2 at 10 uM
[21] = tested on: U-937; test: Induction of apoptosis in human U937 cells assessed as necrotic cells at 3 uM after 6 hrs by annexinV-propidium iodide staining-based flow cytometric analysis (reference value: 1.2%); type: functional
[22] = biological target: RAC-beta serine/threonine-protein kinase (Homo sapiens) (UniProt P31751); test: Inhibition of AKT2 at 10 uM
[23] = tested on: U-937; test: Induction of apoptosis in human U937 cells assessed as viable cells at 3 uM after 6 hrs by annexinV-propidium iodide staining-based flow cytometric analysis (reference value: 80.3%); type: functional; details: U-937, 6 h, read-out: Activity
[24] = biological target: Tyrosine-protein kinase Lck (Homo sapiens) (UniProt P06239); test: Inhibition of LCK at 10 uM
[25] = tested on: U-937; test: Antiproliferative activity in human U937 cells assessed as inhibition of DNA synthesis at 10 to 30 uM after 24 hr by [3H]thymidine incorporation assay; type: functional, cell-based
In short: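 U937 cells, 2 × 10⁴/well, incubated with compound at various concentrations for 1 h or 24 h in presence of 1 µCi [³H]-thymidine. Cells harvested and counted by liquid scintillation. Incorporation expressed as % inhibition versus control. Significance by one-way ANOVA.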

[26] = biological target: Dual specificity tyrosine-phosphorylation-regulated kinase 1A (Homo sapiens) (UniProt Q13627); test: Inhibition of DYRK1a at 10 uM
[27] = tested on: U-937; test: Cell cycle arrest in human U937 cells assessed as accumulation at S-phase at 15 uM after 24 hrs by propidium iodide staining-based flow cytometric analysis; type: functional; in short: as §1
[28] = Inhibition of PKA at 10 uM
[29] = tested on: PC-3; test: Growth inhibition of human PC3 cells after 24 hrs by MTS assay; type: functional, cell-based
In short: (§2)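 Cells in RPMI 1640 with 10% heat-inactivated FBS, seeded 2 × 10⁴ cells/well and exposed 24 h. MTS reagent added, then 1 h further incubation at 37 °C, 5% CO₂. Formazan absorbance read at 490 nm. Viability expressed as percentage of untreated controls.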

[30] = biological target: Ribosomal protein S6 kinase alpha-1 (Homo sapiens) (UniProt Q15418); test: Inhibition of RSK1 at 10 uM
[31] = tested on: U-937; test: Growth inhibition of human U937 cells after 24 hrs by MTS assay; type: functional, cell-based; details: U-937, 24 h; in short: as §2
[32] = biological target: Tyrosine-protein kinase Fyn (Homo sapiens) (UniProt P06241); test: Inhibition of FYN at 10 uM
[33] = Induction of apoptosis in human M12 cells assessed as necrotic cells at 20 uM after 24 hrs by annexinV-propidium iodide staining-based flow cytometric analysis (reference value: 1.7%); type: functional

Chain of RAC-beta serine/threonine-protein kinase (Homo sapiens) (P31751 whole entry): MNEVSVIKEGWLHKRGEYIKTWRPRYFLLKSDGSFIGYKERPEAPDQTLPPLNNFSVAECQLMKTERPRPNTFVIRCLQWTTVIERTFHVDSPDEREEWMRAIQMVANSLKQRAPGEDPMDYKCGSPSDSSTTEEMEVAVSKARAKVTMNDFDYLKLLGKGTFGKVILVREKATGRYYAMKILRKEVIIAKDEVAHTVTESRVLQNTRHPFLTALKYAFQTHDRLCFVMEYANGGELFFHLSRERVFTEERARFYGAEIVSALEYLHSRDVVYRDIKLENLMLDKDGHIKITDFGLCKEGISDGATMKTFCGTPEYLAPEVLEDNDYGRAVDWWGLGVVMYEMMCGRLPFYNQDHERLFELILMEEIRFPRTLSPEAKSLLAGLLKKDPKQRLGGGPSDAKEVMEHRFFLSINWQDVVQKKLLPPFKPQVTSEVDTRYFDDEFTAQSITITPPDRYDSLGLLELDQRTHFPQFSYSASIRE
Chain of Serine/threonine-protein kinase pim-2 (Homo sapiens) (Q9P1W9 whole entry, looked up): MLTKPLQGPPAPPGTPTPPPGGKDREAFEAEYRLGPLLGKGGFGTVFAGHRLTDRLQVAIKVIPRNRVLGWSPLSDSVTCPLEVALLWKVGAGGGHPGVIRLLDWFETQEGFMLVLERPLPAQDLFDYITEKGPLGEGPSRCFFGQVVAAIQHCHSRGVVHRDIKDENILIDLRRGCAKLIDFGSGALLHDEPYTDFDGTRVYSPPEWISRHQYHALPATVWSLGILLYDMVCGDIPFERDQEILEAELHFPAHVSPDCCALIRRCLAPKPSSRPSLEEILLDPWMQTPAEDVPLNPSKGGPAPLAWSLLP
Chain of 3-phosphoinositide-dependent protein kinase 1 (Homo sapiens) (O15530 whole entry, looked up): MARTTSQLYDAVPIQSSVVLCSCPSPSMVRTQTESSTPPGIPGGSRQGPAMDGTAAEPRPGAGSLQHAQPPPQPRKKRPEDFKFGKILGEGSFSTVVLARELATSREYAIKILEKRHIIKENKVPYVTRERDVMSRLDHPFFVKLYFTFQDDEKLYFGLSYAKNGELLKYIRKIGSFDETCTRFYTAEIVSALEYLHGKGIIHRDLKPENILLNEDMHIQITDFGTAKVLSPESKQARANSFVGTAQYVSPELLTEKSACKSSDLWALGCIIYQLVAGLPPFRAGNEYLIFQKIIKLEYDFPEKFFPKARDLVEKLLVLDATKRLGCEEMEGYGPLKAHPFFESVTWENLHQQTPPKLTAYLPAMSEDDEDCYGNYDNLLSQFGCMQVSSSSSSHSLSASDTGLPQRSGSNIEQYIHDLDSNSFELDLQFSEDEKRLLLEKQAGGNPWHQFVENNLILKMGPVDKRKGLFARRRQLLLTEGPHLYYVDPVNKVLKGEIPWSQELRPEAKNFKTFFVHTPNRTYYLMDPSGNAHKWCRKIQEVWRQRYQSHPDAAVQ
Chain of Fibroblast growth factor receptor 1 (Homo sapiens) (P11362 22-822 limits assumed): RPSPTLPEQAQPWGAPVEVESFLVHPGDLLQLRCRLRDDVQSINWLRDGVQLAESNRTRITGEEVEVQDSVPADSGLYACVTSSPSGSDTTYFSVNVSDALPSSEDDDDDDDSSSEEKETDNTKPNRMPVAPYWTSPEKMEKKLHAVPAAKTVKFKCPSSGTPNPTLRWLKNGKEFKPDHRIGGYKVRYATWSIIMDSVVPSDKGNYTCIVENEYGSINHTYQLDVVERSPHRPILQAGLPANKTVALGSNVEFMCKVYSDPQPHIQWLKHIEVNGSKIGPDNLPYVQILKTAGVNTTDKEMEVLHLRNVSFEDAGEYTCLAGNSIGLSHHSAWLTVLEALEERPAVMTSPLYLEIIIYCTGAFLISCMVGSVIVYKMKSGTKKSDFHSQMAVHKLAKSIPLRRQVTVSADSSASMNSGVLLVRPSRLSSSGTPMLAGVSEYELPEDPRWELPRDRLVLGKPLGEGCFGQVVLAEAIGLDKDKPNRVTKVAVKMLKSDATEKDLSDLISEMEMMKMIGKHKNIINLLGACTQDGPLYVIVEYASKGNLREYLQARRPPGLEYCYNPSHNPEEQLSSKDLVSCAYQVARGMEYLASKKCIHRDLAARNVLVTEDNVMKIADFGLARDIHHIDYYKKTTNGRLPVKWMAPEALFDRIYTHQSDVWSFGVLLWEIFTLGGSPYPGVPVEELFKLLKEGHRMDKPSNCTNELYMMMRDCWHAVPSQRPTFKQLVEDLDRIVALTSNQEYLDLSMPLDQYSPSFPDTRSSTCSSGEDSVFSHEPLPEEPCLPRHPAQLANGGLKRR
Chain of Ribosomal protein S6 kinase alpha-1 (Homo sapiens) (Q15418 whole entry): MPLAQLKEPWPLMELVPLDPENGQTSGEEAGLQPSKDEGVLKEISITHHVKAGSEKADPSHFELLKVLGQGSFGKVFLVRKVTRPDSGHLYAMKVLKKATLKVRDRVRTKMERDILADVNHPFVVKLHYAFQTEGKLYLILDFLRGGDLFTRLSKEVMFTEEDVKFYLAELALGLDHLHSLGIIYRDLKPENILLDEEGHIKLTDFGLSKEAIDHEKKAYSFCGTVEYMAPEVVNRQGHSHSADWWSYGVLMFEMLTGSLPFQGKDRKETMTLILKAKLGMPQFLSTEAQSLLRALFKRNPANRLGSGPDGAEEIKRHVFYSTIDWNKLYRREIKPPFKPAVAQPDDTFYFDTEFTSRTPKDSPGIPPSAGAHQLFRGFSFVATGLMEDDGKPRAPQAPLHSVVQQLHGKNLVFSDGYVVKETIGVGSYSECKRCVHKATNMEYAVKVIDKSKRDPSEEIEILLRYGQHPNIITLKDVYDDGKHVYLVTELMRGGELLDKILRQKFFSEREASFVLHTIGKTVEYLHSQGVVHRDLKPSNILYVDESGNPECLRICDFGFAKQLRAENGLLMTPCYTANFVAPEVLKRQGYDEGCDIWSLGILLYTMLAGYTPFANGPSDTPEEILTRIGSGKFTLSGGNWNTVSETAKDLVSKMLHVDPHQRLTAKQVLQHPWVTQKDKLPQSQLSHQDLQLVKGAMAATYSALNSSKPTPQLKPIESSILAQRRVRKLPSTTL
Chain of Tyrosine-protein kinase Fyn (Homo sapiens) (P06241 2-537 limits assumed): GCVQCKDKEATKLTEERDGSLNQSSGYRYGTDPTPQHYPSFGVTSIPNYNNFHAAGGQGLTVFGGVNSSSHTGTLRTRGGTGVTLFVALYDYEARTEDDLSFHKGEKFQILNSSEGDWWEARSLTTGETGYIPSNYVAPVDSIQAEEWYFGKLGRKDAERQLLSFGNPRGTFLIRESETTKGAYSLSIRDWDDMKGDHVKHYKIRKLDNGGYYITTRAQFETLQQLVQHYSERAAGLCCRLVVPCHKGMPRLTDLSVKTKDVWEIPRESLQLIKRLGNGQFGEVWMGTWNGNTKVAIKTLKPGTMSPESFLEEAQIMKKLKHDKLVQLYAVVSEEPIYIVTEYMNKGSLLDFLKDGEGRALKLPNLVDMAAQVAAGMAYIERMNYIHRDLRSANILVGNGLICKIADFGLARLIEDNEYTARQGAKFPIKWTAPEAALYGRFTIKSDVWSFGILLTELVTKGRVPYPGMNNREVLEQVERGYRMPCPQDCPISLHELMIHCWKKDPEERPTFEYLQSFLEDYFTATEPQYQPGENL
Chain of Tyrosine-protein kinase BTK (Homo sapiens) (Q06187 whole entry): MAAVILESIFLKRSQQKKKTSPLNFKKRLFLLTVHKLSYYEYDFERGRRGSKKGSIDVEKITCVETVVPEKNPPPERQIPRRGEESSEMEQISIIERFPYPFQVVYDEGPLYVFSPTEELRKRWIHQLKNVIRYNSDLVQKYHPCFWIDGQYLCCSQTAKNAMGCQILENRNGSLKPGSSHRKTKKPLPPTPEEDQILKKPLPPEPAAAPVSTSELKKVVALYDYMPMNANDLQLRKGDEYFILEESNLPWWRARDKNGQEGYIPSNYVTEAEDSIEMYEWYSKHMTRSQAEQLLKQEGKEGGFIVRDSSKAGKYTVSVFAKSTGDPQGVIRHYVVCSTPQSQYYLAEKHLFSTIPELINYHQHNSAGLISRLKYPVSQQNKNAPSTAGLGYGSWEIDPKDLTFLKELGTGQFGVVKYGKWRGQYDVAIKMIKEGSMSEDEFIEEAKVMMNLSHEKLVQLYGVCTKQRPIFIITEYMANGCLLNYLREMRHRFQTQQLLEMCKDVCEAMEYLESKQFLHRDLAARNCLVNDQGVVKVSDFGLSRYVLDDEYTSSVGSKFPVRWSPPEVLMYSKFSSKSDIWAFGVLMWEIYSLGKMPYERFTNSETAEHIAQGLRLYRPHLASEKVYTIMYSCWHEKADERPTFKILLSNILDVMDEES
Chain of Glycogen synthase kinase-3 beta (Homo sapiens) (P49841 whole entry, looked up): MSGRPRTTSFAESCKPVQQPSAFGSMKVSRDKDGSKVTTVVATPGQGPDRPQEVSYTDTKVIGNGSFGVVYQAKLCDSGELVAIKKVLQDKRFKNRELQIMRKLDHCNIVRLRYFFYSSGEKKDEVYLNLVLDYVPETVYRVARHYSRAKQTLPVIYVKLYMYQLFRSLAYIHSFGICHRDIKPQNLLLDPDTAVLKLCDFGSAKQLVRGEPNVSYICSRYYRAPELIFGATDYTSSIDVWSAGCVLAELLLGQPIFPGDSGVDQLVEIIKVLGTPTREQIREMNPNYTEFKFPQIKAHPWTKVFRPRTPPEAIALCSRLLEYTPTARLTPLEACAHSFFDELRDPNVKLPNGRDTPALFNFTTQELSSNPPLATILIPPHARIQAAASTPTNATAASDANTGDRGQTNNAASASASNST
Chain of Tyrosine-protein kinase Lck (Homo sapiens) (P06239 2-509 limits assumed): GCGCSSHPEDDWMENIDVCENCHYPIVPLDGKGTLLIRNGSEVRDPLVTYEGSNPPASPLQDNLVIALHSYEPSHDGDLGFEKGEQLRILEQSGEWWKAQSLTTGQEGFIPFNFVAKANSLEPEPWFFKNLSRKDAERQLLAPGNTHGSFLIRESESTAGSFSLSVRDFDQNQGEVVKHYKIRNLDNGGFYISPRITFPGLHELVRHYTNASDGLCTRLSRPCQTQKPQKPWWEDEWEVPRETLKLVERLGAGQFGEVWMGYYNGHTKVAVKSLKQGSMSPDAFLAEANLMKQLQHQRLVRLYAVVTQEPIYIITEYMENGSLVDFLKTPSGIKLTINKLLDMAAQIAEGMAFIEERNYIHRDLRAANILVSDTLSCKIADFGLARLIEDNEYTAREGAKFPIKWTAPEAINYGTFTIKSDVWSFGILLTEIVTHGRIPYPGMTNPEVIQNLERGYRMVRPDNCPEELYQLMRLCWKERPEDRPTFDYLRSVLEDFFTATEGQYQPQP

In the case of `NCCN1C(=O)S/C(=C\CCC2CCCCC2)C1=O`, the Activity [1] is reported as 0.7%, the inhibition [2] is reported as 0% and the inhibition [3] is reported as “Active”. For the same compound, the Activity [4] was 29.2%, the inhibition [5] was “Active” and the inhibition [6] was 12%. The inhibition [7] was 3%, the inhibition [8] was 3% and the inhibition [9] was 27%. For the same compound, the Activity [10] was 49.9%, the Activity [11] was 23% and the Activity [12] was “Active”. The inhibition [13] was -1%, the Activity [14] was 3.5% and the Activity [15] was 23.8%. The inhibition [16] was -2%, the viability at 10 µM [17] was 42.9% and the Activity [18] was 3.2%. It also gave an Activity [19] of 40.2%, an inhibition [20] of 38% and an Activity [21] of 2.1%. It also gave an inhibition [22] of 8%, a viability at 3 µM [23] of 75.7% and an inhibition [24] of 4%. For the same compound, the Activity [25] was “Active”, the inhibition [26] was -5% and the Activity [27] was 31.4%. The inhibition [28] was -3%, the “growth inhibition (GI)” value [29] was “Active” and the inhibition [30] was 2%. For the same compound, the IC50 [31] was 3.4 µM, the inhibition [32] was 0% and the Activity [33] was 5.2%.

From ChEMBL document CHEMBL1926538, “3,5-Disubstituted-thiazolidine-2,4-dione analogs as anticancer agents: design, synthesis and biological characterization” (Eur J Med Chem, 2012)
